In ChEMBL document CHEMBL4033799, “Stable and Long-Lasting, Novel Bicyclic Peptide Plasma Kallikrein Inhibitors for the Treatment of Diabetic Macular Edema” (J Med Chem, 2018):
*1 amine or outer side, *2 acyl side, *3 side chain or, on linkers, in order; H or OH if unused. Where a SMILES comes first, the peptide text is derived from it. Bridges are numbered along the chain shown (N, C = ends). TBMB = c1c(C[*:1])cc(C[*:3])cc1C[*:2]

Legend:
[1] = tested on: Plasma; experiment: Anti-coagulating activity in factor 8-deficient human plasma assessed as increase in coagulation time at 10 uM by aPTT assay; type: functional
In short: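 Clotting time measured on a coagulation analyzer using actin FS, 0.025 M CaCl2, FVIII-deficient human plasma and Owren's Veronal Buffer pH 7.35, run per the manufacturer's instructions. Peptide tested from zero (vehicle) up to 10 μM. Each point is the mean ± SD of triplicates.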

[2] = tested on: Rattus norvegicus; experiment: Antiinflammatory activity in Sprague-Dawley rat assessed as inhibition carrageenan-induced paw edema at 30 mg/kg, ip pretreated for 15 mins followed by carrageenan challenge measured at 1 hr post carrageenan challenge; type: functional
In short: (§1)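 Male Sprague-Dawley rats received peptide IP (30, 10 or 3 mg/kg), or indomethacin IP at 5 mg/kg, 15 min before subplantar carrageenan. Paw volume was followed over time against a vehicle group.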

[3] = tested on: Rattus norvegicus; experiment: Antiinflammatory activity in Sprague-Dawley rat assessed as inhibition carrageenan-induced paw edema at 30 mg/kg, ip pretreated for 15 mins followed by carrageenan challenge measured at 2 hrs post carrageenan challenge; type: functional; in short: as §1
[4] = tested on: Rattus norvegicus; experiment: Antiinflammatory activity in Sprague-Dawley rat assessed as inhibition carrageenan-induced paw edema at 30 mg/kg, ip pretreated for 15 mins followed by carrageenan challenge measured at 4 hrs post carrageenan challenge; type: functional; in short: as §1
[5] = tested on: Rattus norvegicus; experiment: Antidiabetic activity in STZ-induced diabetic Brown-Norway rat model assessed as reduction in retinal vascular leakage at 100 ug/eye administered via ivt measured at 4 weeks post diabetes onset relative to control; type: functional
In short: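 Diabetes was induced with STZ in male Brown-Norway rats. Peptide was given intravitreally at 100 μg/eye. Retinal vascular permeability was read as FITC-BSA extravasation 4 weeks after diabetes onset and compared with vehicle-treated diabetic rats. A soluble VEGF-trap served as positive control.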

[6] = tested on: Plasma; experiment: Stability in rat plasma at 50 uM incubated for 2 days by MALDI-TOF analysis; type: ADME, cell-free; conditions: 48 h
In short: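 Qualitative stability test. 1 mM DMSO stock diluted into citrated rat plasma to 50 μM and held at 37 °C for up to 2 days. Aliquots at time points quenched in 1:1 acetonitrile/methanol and centrifuged. Supernatant mixed with 30 mM ammonium bicarbonate. Parent mass and protease metabolites detected by MALDI-TOF.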

[7] = Aqueous solubility of the compound in buffer; type: physicochemical
[8] = molecular target: Plasma kallikrein (Homo sapiens, UniProt P03952); experiment: Inhibition of human plasma kallikrein using fluorogenic H-Pro-Phe-Arg-AMC peptide as substrate preincubated for 15 mins followed by substrate addition measured by fluorescence-based assay; conditions: read-out: Ki(app)
Sequence of Plasma kallikrein (Homo sapiens, UniProt P03952) (P03952 20-390 limits assumed): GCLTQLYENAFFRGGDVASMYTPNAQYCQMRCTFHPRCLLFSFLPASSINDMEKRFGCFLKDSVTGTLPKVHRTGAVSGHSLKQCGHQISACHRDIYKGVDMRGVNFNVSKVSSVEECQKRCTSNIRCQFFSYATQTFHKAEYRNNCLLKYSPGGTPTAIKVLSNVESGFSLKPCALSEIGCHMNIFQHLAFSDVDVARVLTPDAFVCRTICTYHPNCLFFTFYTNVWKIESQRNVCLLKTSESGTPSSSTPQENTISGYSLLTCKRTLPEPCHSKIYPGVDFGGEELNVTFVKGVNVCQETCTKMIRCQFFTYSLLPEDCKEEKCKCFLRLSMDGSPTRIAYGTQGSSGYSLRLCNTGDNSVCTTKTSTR
Sequence of Plasma kallikrein (Homo sapiens, UniProt P03952) (P03952 391-638 limits assumed): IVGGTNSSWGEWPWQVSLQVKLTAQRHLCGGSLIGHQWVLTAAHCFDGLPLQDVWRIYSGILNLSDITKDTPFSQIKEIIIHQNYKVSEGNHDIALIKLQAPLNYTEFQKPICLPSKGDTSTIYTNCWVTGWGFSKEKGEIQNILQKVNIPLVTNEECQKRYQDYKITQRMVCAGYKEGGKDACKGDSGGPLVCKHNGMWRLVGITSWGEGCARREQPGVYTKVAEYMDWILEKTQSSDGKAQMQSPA

[9] = molecular target: Plasma kallikrein (Rattus norvegicus, UniProt P14272); experiment: Inhibition of recombinant Sprague-Dawley rat plasma kallikrein using fluorogenic H-Pro-Phe-Arg-AMC peptide as substrate preincubated for 15 mins followed by substrate addition measured by fluorescence-based assay; conditions: read-out: Ki(app)
Sequence of Plasma kallikrein (Rattus norvegicus, UniProt P14272) (P14272 20-390 limits assumed): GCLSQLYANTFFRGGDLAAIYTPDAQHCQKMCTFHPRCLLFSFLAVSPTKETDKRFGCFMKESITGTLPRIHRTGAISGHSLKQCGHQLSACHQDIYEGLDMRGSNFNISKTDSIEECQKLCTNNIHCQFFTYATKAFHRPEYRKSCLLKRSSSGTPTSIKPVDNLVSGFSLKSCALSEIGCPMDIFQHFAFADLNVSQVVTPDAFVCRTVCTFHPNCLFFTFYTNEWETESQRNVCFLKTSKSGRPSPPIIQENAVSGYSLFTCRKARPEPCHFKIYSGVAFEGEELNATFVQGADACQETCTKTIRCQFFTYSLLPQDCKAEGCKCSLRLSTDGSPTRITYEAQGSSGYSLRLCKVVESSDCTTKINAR
Sequence of Plasma kallikrein (Rattus norvegicus, UniProt P14272) (P14272 391-638 limits assumed): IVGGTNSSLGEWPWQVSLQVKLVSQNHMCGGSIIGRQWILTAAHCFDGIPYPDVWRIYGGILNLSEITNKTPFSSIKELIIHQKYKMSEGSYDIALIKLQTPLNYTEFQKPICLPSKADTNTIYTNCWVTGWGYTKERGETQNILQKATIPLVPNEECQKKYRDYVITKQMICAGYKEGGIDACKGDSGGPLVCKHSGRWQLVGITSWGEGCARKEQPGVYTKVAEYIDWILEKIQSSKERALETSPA

Structure (SMILES) | Activity [1] [%] | inhibition in vivo at 30 mg/kg [2] [%] | inhibition in vivo at 30 mg/kg [3] [%] | inhibition in vivo at 30 mg/kg [4] [%] | inhibition (INH) [5] [%] | Stability [6] | solubility [7] | Ki [8] [nM] | Ki [9] [nM]
CC(=O)N[C@H]1CSCc2cc3cc(c2)CSC[C@H](NC(=O)[C@H](CCCCNC(=N)N)NC(=O)[C@H](Cc2ccc(O)cc2)NC(=O)[C@@H]2CCN2C(=O)[C@H](Cc2ccccc2)NC(=O)[C@H](CO)NC1=O)C(=O)N[C@@H](C)CN[C@@H](Cc1cnc[nH]1)C(=O)N[C@@H](CCC(N)=O)C(=O)N[C@@H](CC(=O)O)C(=O)N[C@@H](CC(C)C)C(=O)N[C@H](C(=O)O)CSC3 | 15 | 90 | 52 | 32 | 30 |  |  |  | 
CC(C)C[C@@H]1NC(=O)[C@@H]2CCCN2C(=O)[C@H](C)NC(=O)[C@H](CC(=O)O)NC(=O)[C@H](Cc2c[nH]c3ccccc23)NC(=O)[C@@H]2CCCN2C(=O)[C@@H]2CSCc3cc(cc(c3)CSC[C@@H](C(=O)N[C@@H](C)C(=O)O)NC1=O)CSC[C@H](NC(=O)[C@H](C)N)C(=O)N[C@@H](CC(N)=O)C(=O)N[C@@H]([C@@H](C)O)C(=O)N[C@@H](Cc1c[nH]c3ccccc13)C(=O)N[C@@H](CC(N)=O)C(=O)N1CCC[C@H]1C(=O)N[C@@H](Cc1c[nH]c3ccccc13)C(=O)N2 (H-ACNTWNPWCPWDAPLCA-OH; linker 2-9-16 via TBMB) |  |  |  |  |  | Unstable | Insoluble | 2.3 | 0.4
